Source: PubChem BioAssay (several laboratories)
Shown are actives, neighbours in structure and some others; about 2.4% of the full set was active somewhere.
Measles CPE – protection of cells from measles virus; Measles virus-infected cells, CPE protection, absorbance; protection (pct of control), % at 4 µM; 140,000 compounds, 1.5% hits; AID 841; in the data active means protection mostly above about 24%, no sharp cut-off; inactive means mostly below about 26%
Arbovirus anti – arbovirus infection inhibition. arbovirus infection cell-based antiviral screen. inhibition, % at 10 µM. 200,000 compounds, 0.37% hits. AID 1251; in the data active means inhibition above about 30%
Yeast growth inh – chemicals that inhibit yeast BB579 growth in restrictive medium (lifespan-shortening candidates); inhibition, % at 10 µM; AID 804; 140,000 compounds, 0.51% hits; S. cerevisiae BB579 growth, OD615, 48 h;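 active means inhibition above a set limit, 3 SD over the mean compound inhibition, cut at about 44% in these data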
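controls = amphotericin B 10 µg/mL, positive | assay system = DeaD yeast strain BB579 | schedule = 48 h compound exposure at 30 °C after 4 h preincubation | detection = OD615 turbidity measurement | medium = restrictive CSMM-D medium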
Rad51 HR inh – Rad51 (human) homologous recombination inhibition | inhibition, % at 10 µM | hRad51 DNA strand exchange, fluorescence dequenching | 200,000 compounds, 0.085% hits;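 active means inhibition above 40% at the single screening dose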
Target sequence (Q06609 whole entry, looked up): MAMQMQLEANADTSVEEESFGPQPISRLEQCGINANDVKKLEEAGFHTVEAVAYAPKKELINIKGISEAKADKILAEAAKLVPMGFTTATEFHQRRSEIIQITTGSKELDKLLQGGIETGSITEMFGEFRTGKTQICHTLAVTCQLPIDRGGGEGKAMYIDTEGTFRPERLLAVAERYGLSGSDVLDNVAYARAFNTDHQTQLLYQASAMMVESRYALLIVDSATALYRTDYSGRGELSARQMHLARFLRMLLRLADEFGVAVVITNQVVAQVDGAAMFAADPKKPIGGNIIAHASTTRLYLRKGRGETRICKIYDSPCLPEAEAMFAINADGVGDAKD
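Material: human Rad51–ssDNA filaments; Probe or stimulus: labelled 47-mer dsDNA for strand exchange; Doses: single 10 µM dose; Incubation: 37 °C 15-min filament assembly, 30-min compound preincubation, 15-min exchange; Technique: FRET fluorescence dequenching, excitation 485 nm, emission 520 nm; Measure: Fluorescence-based percent inhibition, control- and blank-normalised; Benchmarks: plate control and blank wells.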
Yeast life ext – extends the lifespan of yeast; S. cerevisiae growth with nicotinamide, OD615; deaD strain in restrictive glucose medium; inhibition of the nicotinamide effect, % at 10 µM; 130,000 compounds, 0.68% hits;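 active means inhibition above a set limit, placed 3 SD over the median of all compounds, cut at about 26% in these data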
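Material: Modified budding yeast, DeaD strain | Medium: Restrictive glucose medium | Probe or stimulus: 1.5 mM nicotinamide | Dosing: Single dose 10 µM compound, 0.25% DMSO | Times: 48 h at 30 °C | Technique: OD615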
Efa HMGR inh – E. faecalis class II HMG-CoA reductase inhibition; inhibition, % at 10 µM; 190,000 compounds, 0.41% hits; purified E. faecalis HMGR, NADPH absorbance 340 nm kinetic;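 active means inhibition above a set limit, the median over all tested compounds plus 3 SD, cut at about 9.5% in these data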;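 further: enzyme runs in reverse so mevalonate oxidation gives rising NADPH absorbance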
Hits are given with their value.

Results for CC(C)(C)c1ccc(S(=O)(=O)Nc2cccc(C3OCCCO3)c2)cc1 ?
Measles CPE: inactive; Arbovirus anti: inactive; Yeast growth inh: inactive; Rad51 HR inh: inactive; Yeast life ext: inactive; Efa HMGR inh: inactive

What do the screens show for `Cc1nc(=S)c2c([nH]1)-c1ccccc1CC21CCCCC1`?
Rad51 HR inh: inactive

How did Cc1ccc(CC2SC(=O)NC2=O)cc1Cl (configuration not stated) do in these assays?
Measles CPE: inactive; Arbovirus anti: inactive; Yeast growth inh: inactive; Rad51 HR inh: inactive; Yeast life ext: inactive; Efa HMGR inh: inactive

What do the screens show for `O=C(NCc1ccccc1)NC1CCS(=O)(=O)C1` (configuration not stated)?
Arbovirus anti: inactive; Rad51 HR inh: inactive; Efa HMGR inh: inactive

How did CC(C)(C)c1ccc(-c2nc(-c3ccncc3)no2)cc1 do in these assays?
Measles CPE: inactive; Arbovirus anti: inactive; Yeast growth inh: 68; Efa HMGR inh: inactive

How did O=C(CSc1cccc[n+]1[O-])c1cc2ccccc2o1 do in these assays?
Measles CPE: inactive; Arbovirus anti: inactive; Yeast growth inh: 99; Rad51 HR inh: inactive; Yeast life ext: inactive; Efa HMGR inh: inactive

Results for CCN(CC)S(=O)(=O)c1ccc(N2CCOCC2)c(NC(=O)c2cc(-c3ccccn3)nc3ccccc23)c1 ?
Arbovirus anti: inactive; Rad51 HR inh: inactive; Efa HMGR inh: 12

Results for COc1ccc(F)cc1C(=O)C1CCCN(C(=O)CSc2ccccn2)C1 (configuration not stated) ?
Arbovirus anti: 34.7; Efa HMGR inh: inactive

What do the screens show for `CCN1CCN(CCNC(=O)c2cn(Cc3ccccc3F)nn2)CC1`?
Measles CPE: 41; Arbovirus anti: inactive; Yeast growth inh: inactive; Rad51 HR inh: inactive; Yeast life ext: inactive; Efa HMGR inh: inactive

How did COc1ccc(CN2CCn3ncc(C(=O)Nc4cc(C)cc(C)c4)c3C2=O)cc1 do in these assays?
Measles CPE: inactive; Arbovirus anti: inactive; Yeast growth inh: inactive; Rad51 HR inh: inactive; Yeast life ext: inactive; Efa HMGR inh: inactive

Results for OCCNc1nc(Nc2ccc(Br)cc2)nc2ccccc12 ?
Arbovirus anti: inactive; Rad51 HR inh: inactive; Efa HMGR inh: inactive

How did Cc1cccc2c1nc(-c1ccccc1)n1nnnc21 do in these assays?
Measles CPE: inactive; Arbovirus anti: 54.8; Yeast growth inh: inactive; Rad51 HR inh: inactive; Yeast life ext: inactive; Efa HMGR inh: inactive

Results for CC(NC(=O)C1(c2cccs2)CCOCC1)c1ccccc1 (configuration not stated) ?
Measles CPE: inactive; Arbovirus anti: inactive; Yeast growth inh: inactive; Rad51 HR inh: inactive; Yeast life ext: inactive; Efa HMGR inh: inactive

How did CSC1=NSC2=NC(=O)/C(=C\c3cccs3)C(=N)N12 do in these assays?
Measles CPE: inactive; Arbovirus anti: 41; Yeast growth inh: inactive; Rad51 HR inh: inactive; Yeast life ext: 43; Efa HMGR inh: inactive

What do the screens show for `CN(Cc1cn(Cc2ccccc2)nc1-c1ccc2c(c1)OCO2)Cc1nccn1C`?
Arbovirus anti: inactive; Rad51 HR inh: inactive; Efa HMGR inh: inactive

How did CCc1ccc2nc(N3C(=O)C(O)=C(C(=O)c4ccco4)C3c3cccs3)sc2c1 (configuration not stated) do in these assays?
Measles CPE: inactive; Arbovirus anti: inactive; Yeast growth inh: inactive; Rad51 HR inh: inactive; Yeast life ext: 45; Efa HMGR inh: inactive

Results for Cc1ccc(SCC(=O)Nc2cc([N+](=O)[O-])ccc2O)cc1 ?
Arbovirus anti: inactive; Rad51 HR inh: inactive; Efa HMGR inh: inactive

How did Cc1cc(C(=O)N/N=C/c2cccn2C)no1 do in these assays?
Measles CPE: 43; Arbovirus anti: inactive; Yeast growth inh: inactive; Rad51 HR inh: inactive; Yeast life ext: inactive; Efa HMGR inh: inactive

Results for O=C(CCCc1nc2ccccc2s1)NCc1cccnc1 ?
Arbovirus anti: inactive; Rad51 HR inh: inactive; Efa HMGR inh: inactive

What do the screens show for `Cc1cc(C)cc(OCC(=O)Nc2cccc(C(=O)O)c2)c1`?
Measles CPE: 89; Arbovirus anti: inactive; Yeast growth inh: inactive; Rad51 HR inh: inactive; Yeast life ext: inactive; Efa HMGR inh: inactive

Results for Nn1c(SCC(=O)Nc2ccc3c(c2)OCO3)nncc1=O ?
Arbovirus anti: inactive; Efa HMGR inh: 9.7

Results for CCOC(=O)c1ccccc1NS(=O)(=O)c1ccccc1F ?
Measles CPE: 33; Arbovirus anti: inactive; Yeast growth inh: inactive; Rad51 HR inh: inactive; Yeast life ext: inactive; Efa HMGR inh: inactive

How did O=C(NCCc1ccccc1)c1cccnc1N1CCCCCC1 do in these assays?
Measles CPE: 36; Arbovirus anti: inactive; Yeast growth inh: inactive; Rad51 HR inh: inactive; Yeast life ext: inactive; Efa HMGR inh: inactive

What do the screens show for `CC(=O)/C(C#N)=C1\NC(=O)C(Cc2ccccc2Cl)S1` (configuration not stated)?
Measles CPE: 38; Arbovirus anti: inactive; Yeast growth inh: inactive; Yeast life ext: inactive; Efa HMGR inh: inactive

Results for CN(C)Cc1c(O)c(Cl)cc2c3c(c(=O)oc12)CCCC3 ?
Measles CPE: inactive; Arbovirus anti: 32; Yeast growth inh: inactive; Rad51 HR inh: inactive; Yeast life ext: 30; Efa HMGR inh: inactive

What do the screens show for `COc1ccc(O)c(-c2cc(-c3cccc(Br)c3)n[nH]2)c1`?
Measles CPE: inactive; Arbovirus anti: inactive; Yeast growth inh: inactive; Yeast life ext: inactive; Efa HMGR inh: inactive

How did Cn1cc(/C=C/C(=O)c2ccccc2)c2ccccc21 do in these assays?
Rad51 HR inh: inactive

How did CC(C)Cc1nnc(NC(=O)CSc2nc(O)c(-c3ccccc3)c(=O)[nH]2)s1 do in these assays?
Arbovirus anti: inactive; Rad51 HR inh: inactive; Efa HMGR inh: inactive

What do the screens show for `CC(=O)Nc1ccc(NS(=O)(=O)c2ccc(C)cc2)c([N+](=O)[O-])c1`?
Arbovirus anti: inactive; Rad51 HR inh: inactive; Efa HMGR inh: inactive

What do the screens show for `CN(C)C(=O)N(CCCN1CCOCC1)Cc1cccc2ccccc12`?
Rad51 HR inh: inactive

How did Clc1ccc(NNc2ccnc3cc(Cl)ccc23)cc1 do in these assays?
Measles CPE: inactive; Arbovirus anti: inactive; Yeast growth inh: inactive; Rad51 HR inh: inactive; Yeast life ext: inactive; Efa HMGR inh: 14.6

Results for CCOc1ccc(-c2cc3nc(C4CCN(C(=O)OC(C)(C)C)CC4)c(C(=O)O)cn3n2)cc1 ?
Measles CPE: inactive; Arbovirus anti: 50; Yeast growth inh: inactive; Rad51 HR inh: inactive; Yeast life ext: inactive; Efa HMGR inh: inactive
